Laboratory results reported in ChEMBL document CHEMBL2311315, “Radiosynthesis and evaluation of [¹¹C-carbonyl]-labeled carbamates as fatty acid amide hydrolase radiotracers for positron emission tomography” (J Med Chem, 2013).

Assays:
[1] = Half life in phosphate buffer at pH 7.4 by HPLC analysis; format: physicochemical
[2] = target: T1, Fatty-acid amide hydrolase 1 (Rattus norvegicus) (UniProt P97612); assay: Inhibition of FAAH-mediated [3H]anandamide hydrolysis in rat brain homogenate assessed as [3H]ethanolamine production at 100 nM incubated for 60 mins prior to substrate addition measured after 10 mins by liquid scintillation counting analysis relative to control; format: tissue-based
T1 sequence (whole entry): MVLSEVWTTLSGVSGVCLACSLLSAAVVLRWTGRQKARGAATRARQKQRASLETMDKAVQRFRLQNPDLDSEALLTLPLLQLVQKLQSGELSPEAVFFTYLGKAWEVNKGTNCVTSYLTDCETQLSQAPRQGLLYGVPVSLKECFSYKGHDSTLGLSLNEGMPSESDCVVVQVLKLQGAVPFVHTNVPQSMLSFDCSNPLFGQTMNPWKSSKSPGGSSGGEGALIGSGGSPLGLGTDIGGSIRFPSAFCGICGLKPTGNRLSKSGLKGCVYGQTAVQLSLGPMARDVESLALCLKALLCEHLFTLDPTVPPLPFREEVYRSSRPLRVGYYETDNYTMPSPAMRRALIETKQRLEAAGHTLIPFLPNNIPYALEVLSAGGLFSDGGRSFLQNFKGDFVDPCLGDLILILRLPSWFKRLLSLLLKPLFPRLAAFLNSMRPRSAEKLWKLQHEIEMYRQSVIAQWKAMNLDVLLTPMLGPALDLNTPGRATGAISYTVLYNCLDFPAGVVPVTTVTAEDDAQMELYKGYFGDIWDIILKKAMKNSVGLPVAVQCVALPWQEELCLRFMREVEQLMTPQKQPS
How it was run: (§1)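 Rat brain homogenate (0.5 μg protein) preincubated with inhibitor 60 min, then 0.5 μM [3H]anandamide (ethanolamine-labelled) added and incubated a further 10 min at 37 °C. Reaction stopped with charcoal in 0.5 M HCl; aqueous [3H]ethanolamine counted by liquid scintillation with quench correction. Values are % inhibition ± SEM, n = 3.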

[3] = target: T1, Fatty-acid amide hydrolase 1 (Rattus norvegicus); assay: Inhibition of FAAH-mediated [3H]anandamide hydrolysis in rat brain homogenate assessed as [3H]ethanolamine production at 10 nM incubated for 60 mins prior to substrate addition measured after 10 mins by liquid scintillation counting analysis relative to control; format: tissue-based; how it was run: as §1
[4] = target: T1, Fatty-acid amide hydrolase 1 (Rattus norvegicus); assay: Inhibition of FAAH-mediated [3H]anandamide hydrolysis in rat brain homogenate assessed as [3H]ethanolamine production at 1 nM incubated for 60 mins prior to substrate addition measured after 10 mins by liquid scintillation counting analysis relative to control; format: tissue-based
How it was run: (§2)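 Rat brain homogenate (0.5 μg protein) preincubated with inhibitor 60 min, then 0.5 μM [3H]anandamide (ethanolamine-labelled) added and incubated a further 10 min at 37 °C. Reaction stopped with charcoal in 0.5 M HCl; aqueous [3H]ethanolamine counted by liquid scintillation with quench correction.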

[5] = target: T1, Fatty-acid amide hydrolase 1 (Rattus norvegicus); assay: Inhibition of FAAH-mediated [3H]anandamide hydrolysis in rat brain homogenate assessed as [3H]ethanolamine production at 0.1 nM incubated for 60 mins prior to substrate addition measured after 10 mins by liquid scintillation counting analysis relative to control; format: tissue-based; how it was run: as §2
Cortex [6] = assay: Biodistribution in URB597-pretreated Sprague-Dawley rat brain cortex at 0.3 to 0.8 nmol, iv administered 30 mins after URB597-treatment measured after 40 mins by gamma counting analysis; format: ADME, organism-based; conditions: in vivo
How it was run: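 Rats received 2 mg/kg ip (2 mL/kg saline with Tween 80) of the FAAH inhibitor, or vehicle alone, 30 min before tracer. Tracer was 30–60 MBq iv by tail vein (0.3–0.8 nmol; buffered saline, 0.5% Tween 80), n = 5. Cortex was excised at 40 min, weighed, gamma counted and decay-corrected. Reported as SUV, mean ± SD. Compared with vehicle by Student's t test.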

Hypothalamus [7] = assay: Biodistribution in Sprague-Dawley rat brain hypothalamus at 0.3 to 0.8 nmol, iv after 40 mins by gamma counting analysis; format: ADME, organism-based; conditions: in vivo
How it was run: (§3)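 Conscious male Sprague–Dawley rats (300–350 g), n = 5 per time point, received 30–60 MBq [11C]-radiotracer (70–170 GBq/μmol; 0.3–0.8 nmol) iv by tail vein in buffered saline with 0.5% Tween 80. Decapitated at 2 or 40 min. Dissected regions were weighed and gamma counted, decay-corrected to injection. Reported as SUV (%ID/g […]), mean ± SD.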

Hypothalamus [8] = assay: Biodistribution in Sprague-Dawley rat brain hypothalamus at 0.3 to 0.8 nmol, iv after 2 mins by gamma counting analysis; format: ADME, organism-based; conditions: in vivo; how it was run: as §3
Cortex [9] = assay: Biodistribution in Sprague-Dawley rat brain cortex at 0.3 to 0.8 nmol, iv after 40 mins by gamma counting analysis; format: ADME, organism-based; conditions: in vivo; how it was run: as §3
Cortex [10] = assay: Biodistribution in Sprague-Dawley rat brain cortex at 0.3 to 0.8 nmol, iv after 2 mins by gamma counting analysis; format: ADME, organism-based; conditions: in vivo; how it was run: as §3
[11] = 1-octanol-phosphate buffer partition coefficient, log D of the compound at pH 7.4; format: physicochemical; conditions: octanol/water
How it was run: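 Radiotracer partitioned between 1-octanol and 0.02 M phosphate buffer, pH 7.4. Each determination replicated six times.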

Rattus norvegicus = assay: Biodistribution in URB597-pretreated Sprague-Dawley rat brain parenchyma at 0.3 to 0.8 nmol, iv administered 30 mins after […]-treatment measured after 60 mins by gamma counting analysis; format: ADME, organism-based; conditions: in vivo, 1 h
How it was run: (§4)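 Rats (n = 3–4) were injected iv with [11C]-radiotracer as in the biodistribution procedure. At various times, whole brain was homogenized and exhaustively extracted with aqueous acetonitrile. Extracted (unbound) and tissue-bound radioactivity were counted. Binding rate was fitted to a one-phase exponential association, Y = Ymax(1 − exp(−KX)). Blocking used ip pretreatment with the FAAH inhibitor.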

[12] = Half life in URB597-pretreated Sprague-Dawley rat brain parenchyma at 0.3 to 0.8 nmol, iv administered 30 mins after […]-treatment; format: ADME, organism-based; how it was run: as §4
Brain [13] = assay: Drug uptake in URB597-pretreated Sprague-Dawley rat brain parenchyma at 0.3 to 0.8 nmol, iv administered 30 mins after […]-treatment measured after 40 mins by gamma counting analysis; format: ADME, organism-based; conditions: in vivo; how it was run: as §4
Brain [14] = assay: Drug uptake in URB597-pretreated Sprague-Dawley rat brain parenchyma at 0.3 to 0.8 nmol, iv administered 30 mins after […]-treatment measured after 5 mins by gamma counting analysis; format: ADME, organism-based; conditions: in vivo; how it was run: as §4
[15] = target: T1, Fatty-acid amide hydrolase 1 (Rattus norvegicus); assay: Ratio of IC50 for FAAH in rat brain homogenate in the absence of preincubation phase to IC50 for FAAH in rat brain homogenate after 45 mins preincubation phase; format: tissue-based
[16] = target: T2, Fatty-acid amide hydrolase 1 (Rattus norvegicus, UniProt P97612); assay: Inhibition of FAAH-mediated [3H]anandamide hydrolysis in rat brain homogenate assessed as [3H]ethanolamine production incubated for 45 mins prior to substrate addition measured after 10 mins by liquid scintillation counting analysis; format: tissue-based
T2 sequence (P97612 whole entry): T1 sequence (whole entry)
How it was run: (§5)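 Rat brain homogenate (0.5 μg protein) preincubated with inhibitor at 37 °C for 45 or 90 min, eight concentrations over 0.1–30 nM or six over 1–50 nM. Then 0.5 μM [3H]anandamide added for a further 10 min at 37 °C. Charcoal/HCl stop; [3H]ethanolamine in aqueous phase counted by scintillation. pI50 ± value reported, converted to IC50.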

[17] = target: T2, Fatty-acid amide hydrolase 1; assay: Inhibition of FAAH-mediated [3H]anandamide hydrolysis in rat brain homogenate assessed as [3H]ethanolamine production incubated for 90 mins prior to substrate addition measured after 10 mins by liquid scintillation counting analysis; format: tissue-based; how it was run: as §5
Plasma = assay: Percentage unbound in human plasma after 10 mins by ultrafiltration method; format: ADME, cell-free
How it was run: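 Human plasma from 6 blood samples was spiked with [11C]-radiotracer, held 10 min at ambient temperature, then ultrafiltered by centrifugation. Ultrafiltrate and plasma were counted and weighed. Binding to the device was corrected using pH 7.4 phosphate buffer in place of plasma.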

Row | SUV (Cortex [6]) | SUV (Hypothalamus [7]) | SUV (Hypothalamus [8]) | Drug uptake (Cortex [9]) [%] | SUV (Cortex [9]) | SUV (Cortex [10]) | Compound | t1/2 [1] [h] | inhibition [2] [%] | inhibition [3] [%] | inhibition [4] [%] | inhibition [5] [%] | logD [11] | other results
1 | – | – | – | – | – | – | CN1CCC(NC(=O)Oc2ccc(O)c(-c3ccccc3)c2)CC1 | 25 | 12 | 1 | -0.5 | 2 | – | –
2 | 0.23 | 1.48 | 1.81 | 80 | 3.37 | 2.68 | O=[11C](NC1CCC1)Oc1ccc(O)c(-c2ccccc2)c1 | – | – | – | – | – | – | –
3 | – | – | – | – | – | – | O=C(NC1CCCC1)Oc1ccc(O)c(-c2ccccc2)c1 | 138 | 99 | 80 | 15 | -8 | 2.8 | –
4 | – | – | – | – | – | – | CN1CCC(NC(=O)Oc2cccc(-c3ccccc3)c2)CC1 | – | 13 | 6 | 9 | 6 | – | –
5 | – | – | – | – | – | – | O=C(NC1CCC1)Oc1ccc(O)c(-c2ccccc2)c1 | 89 | 101 | 70 | 8 | -0.1 | 3.42 | –
6 | – | – | – | – | – | – | O=C(NC1CCCC1)Oc1cccc(C2=NCCO2)c1 | 4.6 | 99 | 40 | 4 | -2 | 2.35 | –
7 | – | – | – | – | – | – | O=C(NC1CCCCC1)Oc1cccc(C2=NCCO2)c1 | 5.1 | 99 | 97 | 31 | 0.2 | 3.01 | –
8 | – | – | – | – | – | – | O=C(NC1CCCCC1)Oc1ccc(O)c(-c2ccccc2)c1 | 121 | 101 | 69 | 4 | -2 | 2.85 | Ratio IC50 [15]: 4; IC50 [16]: 9.4 nM; IC50 [17]: 4.9 nM; Fu (Plasma): 0.75%
9 | 0.36 | 1.14 | 1.61 | 80 | 2.49 | 2.4 | O=[11C](NC1CCCCC1)Oc1ccc(O)c(-c2ccccc2)c1 | – | – | – | – | – | – | Drug uptake (Rattus norvegicus): 90%; half-life [12]: 6.6 min
10 | – | – | – | – | – | – | CN1CCC(NC(=O)Oc2cccc(C3=NCCO3)c2)CC1 | 0.8 | 8 | 3 | 12 | 6 | – | –
11 | – | – | – | – | – | – | CCCCCCNC(=O)Oc1cccc(C2=NCCO2)c1 | 8.7 | 100 | 100 | 74 | 9 | 3.33 | Ratio IC50 [15]: 4; IC50 [16]: 1.2 nM; IC50 [17]: 0.55 nM
12 | – | – | – | – | – | – | NC(=O)c1cccc(-c2cccc(OC(=O)NC3CCCCC3)c2)c1 [URB-597] | 19 | – | – | – | – | 3.61 | Fu (Plasma): 0.48%
13 | 0.27 | 1.25 | 1.21 | 80 | 2.49 | 1.63 | CCCCCCN[11C](=O)Oc1ccc(O)c(-c2ccccc2)c1 | – | – | – | – | – | – | –
14 | – | – | – | – | – | – | CCCCCCNC(=O)Oc1ccc(O)c(-c2ccccc2)c1 | 77 | 100 | 97 | 44 | 9 | 3.67 | Fu (Plasma): 0.35%

Row | Compound | SUV (Cortex [6]) | SUV (Hypothalamus [7]) | SUV (Hypothalamus [8]) | Drug uptake (Cortex [9]) [%] | SUV (Cortex [9]) | SUV (Cortex [10]) | t1/2 [1] [h] | inhibition [2] [%] | inhibition [3] [%] | inhibition [4] [%] | inhibition [5] [%] | logD [11] | other results
15 | NC(=O)c1cccc(-c2cccc(O[11C](=O)NC3CCCCC3)c2)c1 | 0.17 | 0.51 | 0.47 | 80 | 0.94 | 0.79 | – | – | – | – | – | – | –
16 | O=[11C](NC1CCCC1)Oc1ccc(O)c(-c2ccccc2)c1 | 0.33 | 1.22 | 1.87 | 80 | 3.09 | 2.36 | – | – | – | – | – | – | Drug uptake (Rattus norvegicus): 90%; half-life [12]: 5.5 min; Drug uptake (Brain [13]): Not Active; Drug uptake (Brain [14]): Not Active
